Most compounds without a hit are left out; they make up all but 9.5% or so of the library.
HEK293 NFkB inh – lowers PMA/ionomycin-induced NF-kB signal in HEK293 cells; inhibition, % at 3 µM; HEK-293 NF-kB luciferase reporter, luminescence; 0.21% of 62,000 active; AID 465;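 active = inhibition above the mean of all tested compounds plus 3 SD, cut at about 40% in these data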;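 also: 0% = stimulated DMSO wells and 100% = 10 µM reference inhibitor 5653914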
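Timing: 1 h pretreatment, 16 h stimulation, 37 °C; system: HEK-293 cells with stable firefly luciferase reporter driven by four HIV NF-kB elements; doses: 3 µM once, 0.30% DMSO; measured by: luciferase luminescence; control set: DMSO and 10 µM reference inhibitor; repeats: single test; reagent: PMA plus ionomycin mix as NF-kB-activating stimulus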
Jurkat tox 60K – cytotoxicity toward Jurkat cells. Jurkat E6.1 viability, ATP luminescence, 48 h. inhibition, % at 4 µM. 1.2% of 56,000 active;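 active = inhibition above the mean inhibition of all tested compounds plus 3 SD, cut at about 28% in these data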
D1 allo mod – allosteric modulators of human D1 dopamine receptor. HEK293 D1, CRE-luciferase, dopamine EC30 potentiation; actives deviate in either direction. B-score at 10 µM. 5.9% of 58,000 active. AID 641;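 active = luminescence count or its row- and column-corrected plate score outside the 99.7% band of the plate's sample wells, on either side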
M1 antagonist – blocks the rat M1 muscarinic receptor response to acetylcholine; P08482; CHO-M1 cells, Fluo-4 calcium, ACh EC80 antagonist mode; active compounds read low; B-score at 10 µM; 3.4% of 64,000 active;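 active = calcium fluorescence response, raw or row-and-column corrected B-score, differing from the plate sample mean either way at a set confidence level, mostly lower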
Htt clearance – mutant huntingtin protein clearance. AID 853. 0.42% of 47,000 active. HeLa Exon1htt(103Q)mCFP, aggregate imaging; zero = plate's median compound well. inhibition, % at 1.5 µM;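 active = inhibition of aggregate fluorescence above about 70%, also judged a hit by eye on the cell image, limit read from the data, passing the limit was not always enough; inconclusive = no rule stated for this call; inactive = not judged a hit on image review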;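 also: cells exposed to compound for three days before fixation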
M1 ag – M1 muscarinic receptor agonism | CHO-M1 cells, Fluo-4 calcium fluorescence, agonist mode; active compounds read high | B-score at 10 µM | 3% of 64,000 active;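 active = fluorescence rise, raw or as B-score row- and column-corrected plate score, outside the 99.7% band of its plate's samples, either direction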
M1 ag confirm – rat M1 muscarinic agonism, confirmation; CHO-M1 cells, Fluo-4 calcium fluorescence, agonist mode; actives lie on both sides; 19% of 1,700 active; fluorescence change (max-min) at 10 µM; shares compounds with M1 ag; AID 1488;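 active = fluorescence change differs from the solvent-only DMSO control mean at a set confidence level in both duplicate runs; inconclusive = differs from solvent-only control mean in just one of two runs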;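 also: an EC20 dose of acetylcholine follows compound addition during the same imaging run; raw fluorescence intensity difference in instrument units with no normalization to controls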
M4 agonist ctr – rat M4 muscarinic agonism, M1 counter-screen. shares compounds with M1 ag. CHO M4/Gqi5 cells, Fluo-4 calcium fluorescence, agonist mode; actives lie on both sides. fluorescence change (max-min) at 10 µM. 9% of 1,700 active. AID 1741;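 active = fluorescence change differing from the plate's solvent-only control wells at 99.7% confidence in both duplicates, whether higher or lower; inconclusive = differs from solvent controls in only one of two duplicates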
Target sequence (P08485 whole entry, looked up): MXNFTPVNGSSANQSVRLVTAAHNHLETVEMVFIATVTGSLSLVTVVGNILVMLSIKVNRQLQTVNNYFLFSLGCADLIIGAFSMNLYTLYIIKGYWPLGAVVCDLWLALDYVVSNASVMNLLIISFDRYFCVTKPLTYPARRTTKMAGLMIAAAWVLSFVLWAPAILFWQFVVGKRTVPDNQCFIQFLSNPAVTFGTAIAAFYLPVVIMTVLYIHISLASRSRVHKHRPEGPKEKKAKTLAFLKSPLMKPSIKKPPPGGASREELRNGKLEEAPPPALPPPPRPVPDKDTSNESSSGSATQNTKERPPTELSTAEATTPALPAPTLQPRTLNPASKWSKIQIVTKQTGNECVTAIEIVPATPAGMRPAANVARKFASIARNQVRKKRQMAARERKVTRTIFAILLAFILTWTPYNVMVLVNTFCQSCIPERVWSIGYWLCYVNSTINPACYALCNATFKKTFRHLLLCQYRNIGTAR
Active calls of the source: *; u = inconclusive; x = no result given.

SMILES	HEK293 NFkB inh	Jurkat tox 60K	D1 allo mod	M1 antagonist	Htt clearance	M1 ag	M1 ag confirm	M4 agonist ctr
Cc1ccccc1C(=O)N1CCN(c2ccc(NC(=O)c3ccco3)cc2Cl)CC1	0	4	-1.5	-0.18	42	2.9*	u	-94
Cc1ccc2cc(C#N)c(N3CCCN(C(=O)C4CCCO4)CC3)nc2c1C (centres undefined)	4	x	-2.3	-0.96	x	4.1*	-12	-29
CCCCn1c(SCC(=O)Nc2nnc(C)s2)nnc1-c1ccoc1C	8	8	-0.15	-0.4	42	3.2*	u	-38
O=C(CSc1nnc(Cc2ccccc2)n1-c1ccc(F)cc1)N1CCOCC1	-8	-5	-0.2	0.37	28	-1	x	x
COc1cccc(NC(=O)N(C2CCCCC2)C(C)c2cccs2)c1 (centres undefined)	x	x	x	x	3	x	x	x
CC1(C)Cc2nc3sc4c(N(CCO)CCO)ncnc4c3cc2CO1	x	x	x	0.006	-55	2.8*	u	-46
C=CCN1C(=O)C(O)=C(C(C)=O)C1c1ccccc1F (centres undefined)	13	-14	1.5	x	x	x	x	x
CCOC(=O)C1C(=O)CC(C)(O)C(C(=O)OCC)C1/C=C/c1ccccc1 (centres undefined)	21	7	-0.17	-0.7	7	2.9*	-0.94	-2.8
COc1ccc(OC)c(-c2csc3nnc(SCC(=O)Nc4ccc(NC(C)=O)cc4)n23)c1	9	-2	-1.1	0.24	x	1.1	x	x
CC1CC(C)CN(Cc2nc(N)nc(Nc3ccc4ccccc4c3)n2)C1 (centres undefined)	5	21	0.89	-0.42	x	0.77	x	x
CCS(=O)(=O)NCC(c1cccnc1)N1CCN(c2ccc(F)cc2)CC1 (centres undefined)	2	-9	-0.035	-0.55	x	5.1*	-11	-28
O=C(Oc1cccc(NC(=O)c2ccccc2Cl)c1)c1ccc([N+](=O)[O-])cc1	x	x	x	x	36	x	x	x
CCN(CC)CCN1C(=O)C(=O)/C(=C(/O)c2ccncc2)C1c1ccccc1F (centres undefined)	18	2	-0.14	0.047	18	35*	-11	u
O=C(CN1CCC(NC(=O)c2cccc(F)c2)CC1)NCc1ccccc1F	10	x	1.5	0.6	x	-1.1	x	x
O=C(NC1CCCC1)c1cnn2c(C(F)(F)F)cc(-c3ccc4c(c3)OCO4)nc12	13	1	-0.4	-0.86	-8	14*	23	8.7
COc1ccc(CN(C#N)c2nc(SC)nc(N(C)C)n2)cc1	x	x	1.4	0.19	x	-0.1	x	x
CCOC(=O)C1CCCN(C(=O)Cc2ccc(C)cc2)C1 (centres undefined)	x	x	x	x	-38	x	x	x
Cc1ccc(S(=O)(=O)N2CCN(C(=O)CN3CCOCC3)C2c2ccccc2)cc1 (centres undefined)	12	-2	0.43	0.68	x	6.2*	-12	-29
C=C(C)CSc1nnc2n(C)c(=O)c3c4c(sc3n12)CCC4	x	x	x	0.0045	x	3.5*	-19	u
O=C(NCCC1=CCCCC1)C1CCN(c2nnc(-n3cccc3)s2)CC1	19	-5	-0.33	0.12	x	0.62	x	x
CC(C)(C)OC(=O)N1CC2Cc3[nH]c(=O)ccc3C(C2)C1 (centres undefined)	-10	3	-0.43	0.65	53	0	x	x
Cc1ccc(CCNC(=O)C2CCCN(c3nc4ccccc4o3)C2)cc1 (centres undefined)	14	-7	-0.19	-0.99	25	7.5*	-10	-27
O=C(Nc1nccs1)C12CC3CC(C1)CC(C(=O)Nc1nccs1)(C3)C2	-12	0	-1.3	-0.31	48	4*	u	-40
COC(=O)c1ccc(C(=O)OC)c(NC(=O)CSCc2ccc(Br)cc2)c1	x	x	x	x	-9	x	x	x
O=C(NC1CC2CCCC(C1)N2CC(=O)N1CCCc2ccccc21)C1CCCCC1 (centres undefined)	18	-4	0.061	-1.2	-9	0.26	x	x
SMILES	HEK293 NFkB inh	Jurkat tox 60K	D1 allo mod	M1 antagonist	Htt clearance	M1 ag	M1 ag confirm	M4 agonist ctr
Cc1cc(C)nc(-n2nc(C)cc2NC(=O)c2cccc(S(=O)(=O)N3CCOCC3)c2)n1	x	x	x	x	10	x	x	x
CCCCSc1nc2c(cnn2-c2ccc(C)c(C)c2)c(=O)[nH]1	3	9	2.1	0.26	x	0.64	x	x
CCc1ccc(N2C(=O)C3ON(c4ccccc4)C(c4ccco4)C3C2=O)cc1 (centres undefined)	7	0	0.18	0.75	x	-0.9	x	x
Cc1nc2nc(-c3cccs3)cn2nc1C	-25	9	-1.3	0.54	41	100*	1066*	1014*
CCN(CC)S(=O)(=O)c1ccc(S(=O)(=O)Nc2ccc(C(=O)N3CCCC3)cc2)cc1	1	8	-0.023	0.88	28	2.2*	-9.5	-30
CCc1nc2ccccc2n1CC(=O)N1CCN(S(=O)(=O)c2cccc(C(F)(F)F)c2)CC1	13	2	-0.37	0.44	x	4.6*	-2.9	-8
C=CCn1c(=O)/c(=C/c2ccc(Cl)cc2)s/c1=C(/C#N)c1nnc2n1CCCCC2	-4	-3	-1.5	-0.29	x	4.3*	u	u
NC(=O)c1ccsc1NC(=O)c1ccc(S(=O)(=O)N2CCCCC2)cc1	-14	3	2.9	-0.54	x	3.1*	u	-33
CC1CCCC(NC(=O)Nc2cccs2)C1C (centres undefined)	x	x	x	x	-5	x	x	x
O=C(COC(=O)CN1C(=O)C2CC=CCC2C1=O)Nc1cc(C(F)(F)F)ccc1N1CCOCC1 (centres undefined)	13	-7	0.81	-0.59	x	3.6*	u	u
Cc1sc2ncnc(N3CCN(c4ncccn4)CC3)c2c1C	14	8	0.96	-0.18	-57	2*	-13	-45
Cn1c(CC2C(=O)Nc3ccc(Br)cc32)nc2ccccc2c1=O (centres undefined)	-1	6	-0.19	-0.29	4	2*	u	-23
CC(=Nc1cccc(O)c1)c1sc2ccccc2c1O	x	x	-4.3*	-0.037	x	5.4*	43	41
COC(=O)c1cc(NC(=O)C2COc3ccccc3O2)ccc1Cl (centres undefined)	-5	2	x	-0.6	32	5.7*	-17	-33
CCCC(=O)Nc1cccc(NC(=O)c2ccc3c(c2)OCO3)c1	2	3	-1.2	0.14	x	0.28	x	x
Cc1nc2ccc(S(=O)(=O)NCC(=O)N3CCC(C)CC3)cc2s1	10	-1	-0.85	0.026	-295	-0.6	x	x
O=C1c2ccccc2-c2onc3ccc(NCc4ccco4)c1c23	x	x	2.1	-0.005	x	183*	624*	1149*
CCn1c(C)nc2cc(C(=O)OC(C(F)(F)C(F)F)C(F)(F)C(F)F)ccc21	9	1	-0.62	-0.79*	-47	11*	2.8	-51
